Legend:
[1] = target: T1, hM1 (Homo sapiens, UniProt P11229); assay: Calcium mobilization PAM assay in hM1-CHO cells with EC20 acetylcholine; type: cell-based; conditions: PAM mode
T1 sequence (P11229 1-460): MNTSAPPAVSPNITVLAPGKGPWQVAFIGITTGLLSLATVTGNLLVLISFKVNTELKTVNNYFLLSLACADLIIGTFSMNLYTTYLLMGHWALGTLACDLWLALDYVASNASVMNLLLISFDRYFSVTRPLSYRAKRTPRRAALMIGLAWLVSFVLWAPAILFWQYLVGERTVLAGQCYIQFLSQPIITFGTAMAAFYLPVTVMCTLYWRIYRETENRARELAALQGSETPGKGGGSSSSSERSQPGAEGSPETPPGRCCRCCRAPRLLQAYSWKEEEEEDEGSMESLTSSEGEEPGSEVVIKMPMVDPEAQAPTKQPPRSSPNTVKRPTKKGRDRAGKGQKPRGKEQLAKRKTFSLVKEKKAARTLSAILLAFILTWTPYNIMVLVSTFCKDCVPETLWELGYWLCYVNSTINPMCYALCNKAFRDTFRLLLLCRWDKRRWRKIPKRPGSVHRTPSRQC

[2] = Predicted hepatic clearance, rat; type: in vitro ADME
[3] = target: T1, hM1; assay: Calcium mobilization agonist mode in hM1-CHO cells, no exogenous ACh; type: cell-based; conditions: no exogenous acetylcholine
Outline: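 Calcium mobilization in CHO cells expressing human M1, run without added acetylcholine to measure direct agonist activity and derive agonist EC50. Values are means of one to three independent experiments, each run in triplicate.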

[4] = target: T2, hM4 (Homo sapiens, UniProt P08173); assay: Calcium mobilization PAM selectivity assay, hM4; type: cell-based
T2 sequence (P08173 1-479): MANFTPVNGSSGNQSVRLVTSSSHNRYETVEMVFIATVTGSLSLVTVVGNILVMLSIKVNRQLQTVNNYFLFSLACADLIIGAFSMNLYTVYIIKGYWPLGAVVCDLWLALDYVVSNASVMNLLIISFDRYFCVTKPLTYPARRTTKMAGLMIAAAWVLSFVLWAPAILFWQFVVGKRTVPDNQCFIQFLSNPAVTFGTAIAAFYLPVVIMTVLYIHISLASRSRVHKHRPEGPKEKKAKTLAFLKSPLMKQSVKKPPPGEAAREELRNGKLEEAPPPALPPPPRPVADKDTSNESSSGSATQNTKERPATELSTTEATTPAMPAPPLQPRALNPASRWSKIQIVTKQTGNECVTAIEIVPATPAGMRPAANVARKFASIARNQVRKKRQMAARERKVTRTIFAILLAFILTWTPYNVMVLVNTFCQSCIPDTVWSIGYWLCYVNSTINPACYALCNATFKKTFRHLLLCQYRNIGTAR

[5] = Predicted hepatic clearance, human; type: in vitro ADME

Compound: Cn1cc2c(-c3cc(F)c(CN4Cc5ocnc5C4=O)c(F)c3)cccc2n1 [Compound 12b]
- hM1 activity (in words) [1]: inactive

Compound: Cn1cc2c(-c3cc(F)c(CN4Cc5nc[nH]c5C4=O)c(F)c3)cccc2n1 [Compound 8a]
- hM1 activity (in words) [1]: inactive

Compound: Cc1[nH]cc2c1C(=O)N(Cc1c(F)cc(-c3cccc4nn(C)cc34)cc1F)C2 [Compound 25a]
- hM1 activity (in words) [1]: inactive

Compound: Cn1cc2cc(-c3ccc(CN4Cc5ncsc5C4=O)c(F)c3)ccc2n1 [Compound 8b]
- rClhep [2]: 43 mL/min/kg
- hM1 agonist activity [3]: devoid of any hM1 agonist activity
- EC50 [4]: > 10 µM
- hClhep [5]: 10.4 mL/min/kg

Compound: Cn1cc2c(-c3cc(F)c(CN4Cc5cnn(CC6CCCO6)c5C4=O)c(F)c3)cccc2n1 (stereo not drawn) [Compound 20a]
- rClhep [2]: 58.7 mL/min/kg
- hM1 agonist activity [3]: devoid of any hM1 agonist activity
- EC50 [4]: > 10 µM
- hClhep [5]: 18.6 mL/min/kg

Compound: Cn1cc2c(-c3cc(F)c(CN4Cc5ncoc5C4=O)c(F)c3)cccc2n1 [Compound 12a]
- hM1 activity (in words) [1]: inactive
